# Data reported in ChEMBL document CHEMBL1126556, “Novel antiasthmatic agents with dual activities of thromboxane A2 synthetase inhibition and bronchodilation. 1. 2-[2-(1-Imidazolyl)alkyl]-1(2H)-phthalazinones” (J Med Chem, 1993).
# How the values were obtained:
# [1] = species on record: Cavia porcellus; assay: Tested in vitro for bronchodilatory activity by spontaneous tone inhibition in guinea pig tracheal strips; assay type: functional; details: Trachea
# [2] = tested on: Thromboxane-A synthase (Oryctolagus cuniculus); assay: Tested for inhibition of thromboxane A2 (TXA2) production in rabbit by in vitro assay at 1 uM
# [3] = tested on: Cavia porcellus; assay: In vivo inhibitory effect on airway constriction induced by histamine 2-5 micro g/kg iv at 1 min after 10 mg/kg intravenous dose in anesthetized guinea pigs; assay type: functional
# In short: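 Male Dunkin-Hartley guinea pigs, anesthetized with pentobarbital 35 mg/kg ip, cannulated at jugular vein and trachea, ventilated at 10 mL/kg and 60 strokes/min. Insufflation pressure recorded continuously by transducer. Histamine given iv every 10 min until the constriction was reproducible. Compound 10 mg/kg iv given 1 min before the next challenge. Result is mean % inhibition against control response, from ≥3 experiments.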
# [4] = target: T1, Thromboxane-A synthase (Rattus norvegicus) (UniProt P49430); assay: Tested for inhibition of thromboxane A2 (TXA2) production in rat serum by ex vivo assay after peroral dose of 30 mg/kg; assay type: functional, organism-based; set-up: dose 30 mg/kg
# T1 sequence (whole entry): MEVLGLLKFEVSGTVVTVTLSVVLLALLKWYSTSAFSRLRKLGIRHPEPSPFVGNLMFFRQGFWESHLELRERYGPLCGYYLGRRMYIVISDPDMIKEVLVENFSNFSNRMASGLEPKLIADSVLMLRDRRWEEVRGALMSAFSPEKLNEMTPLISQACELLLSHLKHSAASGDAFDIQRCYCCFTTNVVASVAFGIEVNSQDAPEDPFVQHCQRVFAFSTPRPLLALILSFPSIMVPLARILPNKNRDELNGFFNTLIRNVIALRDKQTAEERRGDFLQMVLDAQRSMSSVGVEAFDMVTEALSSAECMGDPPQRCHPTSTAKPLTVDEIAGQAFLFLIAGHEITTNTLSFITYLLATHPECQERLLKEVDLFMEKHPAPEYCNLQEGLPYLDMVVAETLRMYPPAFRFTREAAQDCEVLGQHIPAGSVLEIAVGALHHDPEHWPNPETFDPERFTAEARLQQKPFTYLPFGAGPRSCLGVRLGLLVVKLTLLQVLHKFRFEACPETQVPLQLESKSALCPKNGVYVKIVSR
# In short: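 Male SD rats (240–260 g), fasted 20 h, dosed orally in 0.5% carboxymethylcellulose or given vehicle. After 1 h under ether, 2 mL cardiac blood was drawn and clotted 90 min at 37 °C. Serum was EtOH-deproteinized and stored at -20 °C. TXB₂ measured by radioimmunoassay. % inhibition calculated against each vehicle control group.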
# [5] = Partition coefficient (logP); assay type: physicochemical; details: octanol/water
SMILES,IC50 [1],inhibition [2],inhibition in vivo at 10 mg/kg [3],inhibition [4],logP [5]
O=c1c2ccccc2c(-c2ccccc2)nn1CCCn1ccnc1,11 µM,57%,,,
O=c1c2ccccc2c(-c2ccc(Cl)s2)nn1CCn1ccnc1,1.45 µM,47%,96%,15%,
O=c1c2ccccc2c(-c2ccccc2)nn1CCCCn1ccnc1,17.4 µM,65%,,,
O=c1c2ccccc2c(-c2ccc(C(F)(F)F)cc2)nn1CCn1ccnc1,11.2 µM,40%,,,
COc1ccc(-c2nn(CCn3ccnc3)c(=O)c3ccccc23)cc1F,3.89 µM,63%,54%,60%,
O=c1c2ccccc2c(-c2ccco2)nn1CCn1ccnc1,42.7 µM,27%,,,1.52
CCOc1ccc(-c2nn(CCn3ccnc3)c(=O)c3ccccc23)cc1,5.62 µM,54%,87%,68%,
O=c1c2ccccc2c(Cc2ccc(Cl)cc2)nn1CCn1ccnc1,5.62 µM,49%,100%,40%,
O=c1c2ccccc2c(-c2ccncc2)nn1CCn1ccnc1,24 µM,27%,100%,47%,0.66
O=c1c2ccccc2c(C2CCCCC2)nn1CCn1ccnc1,0.676 µM,32%,71%,28%,3.19
O=c1c2ccccc2c(-c2cccc(C(F)(F)F)c2)nn1CCn1ccnc1,1 µM,49%,42%,37%,
O=c1c2ccccc2c(Cc2cccs2)nn1CCn1ccnc1,7.59 µM,29%,100%,35%,
O=c1c2ccccc2c(-c2ccccc2)nn1CCn1ccnc1,1.32 µM,41%,88%,0%,2.14
Cc1nn(CCn2ccnc2)c(=O)c2ccccc12,> 100 µM,10%,,,0.538
O=c1c2ccccc2c(-c2ccc(Cl)cc2)nn1CCn1ccnc1,2.04 µM,63%,71%,40%,
O=C(O)c1ccccc1-c1nn(CCn2ccnc2)c(=O)c2ccccc12,49 µM,14%,94%,,
O=c1c2ccccc2c(-c2ccc(F)cc2)nn1CCn1ccnc1,15.8 µM,33%,100%,46%,
CC(C)c1ccc(-c2nn(CCn3ccnc3)c(=O)c3ccccc23)cc1,5.37 µM,64%,68%,52%,
O=C(O)c1cccc(-c2nn(CCn3ccnc3)c(=O)c3ccccc23)c1,> 100 µM,10%,33%,,
O=C(O)c1ccc(-c2nn(CCn3ccnc3)c(=O)c3ccccc23)s1,34.7 µM,,5%,,
O=c1c2ccccc2c(-c2ccccn2)nn1CCn1ccnc1,42.7 µM,20%,30%,41%,0.87

SMILES,IC50 [1],inhibition [2],inhibition in vivo at 10 mg/kg [3],inhibition [4],logP [5]
CSc1ccc(-c2nn(CCn3ccnc3)c(=O)c3ccccc23)cc1,4.47 µM,83%,73%,67%,2.7
CC(=O)c1ccc(-c2nn(CCn3ccnc3)c(=O)c3ccccc23)s1,15.1 µM,80%,94%,5%,1.51
Cc1ccc(-c2nn(CCn3ccnc3)c(=O)c3ccccc23)s1,6.61 µM,53%,26%,0%,
O=C(O)c1ccc(-c2nn(CCn3ccnc3)c(=O)c3ccccc23)cc1,64.6 µM,24%,21%,,
Cc1ccc(-c2nn(CCn3ccnc3)c(=O)c3ccccc23)cc1,5.13 µM,76%,94%,0%,
CCOC(=O)c1ccccc1-c1nn(CCn2ccnc2)c(=O)c2ccccc12,60.3 µM,64%,60%,,
CCOC(=O)c1ccc(-c2nn(CCn3ccnc3)c(=O)c3ccccc23)s1,13.2 µM,62%,92%,,
CCOC(=O)c1cccc(-c2nn(CCn3ccnc3)c(=O)c3ccccc23)c1,2.34 µM,55%,90%,0%,
COc1ccc(-c2nn(CCn3ccnc3)c(=O)c3ccccc23)cc1OC,6.46 µM,27%,90%,32%,
CC(C)Cc1nn(CCn2ccnc2)c(=O)c2ccccc12,12 µM,14%,,21%,2
O=c1c2ccccc2c(Cc2ccccc2)nn1CCn1ccnc1,10.7 µM,45%,98%,-5%,
COc1ccc(-c2nn(CCn3ccnc3)c(=O)c3ccccc23)s1,4.27 µM,88%,,,1.94
O=c1c2ccccc2c(-c2ccccc2)nn1CCCCCCCCn1ccnc1,8.13 µM,63%,,,
O=c1c2ccccc2c(-c2ccccc2)nn1CCCCCCn1ccnc1,9.77 µM,79%,,,
O=C(O)/C=C/c1ccc(Cn2ccnc2)cc1 [OZAGREL],> 1000 µM,,0%,,
CCc1ccsc1-c1nn(CCn2ccnc2)c(=O)c2ccccc12,18.6 µM,68%,84%,46%,
O=c1c2ccccc2c(C2CCCC2)nn1CCn1ccnc1,5.89 µM,38%,98%,,2.63
O=c1c2ccccc2c(-c2ccccc2)nn1CCCCCn1ccnc1,23.4 µM,69%,,,
CCOC(=O)c1ccc(-c2nn(CCn3ccnc3)c(=O)c3ccccc23)cc1,10 µM,60%,92%,,
Cn1c(=O)c2[nH]cnc2n(C)c1=O [AMINOPHYLLINE],46.8 µM,,86%,0%,
